Source: PubChem (several laboratories)
Most compounds without a hit are left out; they make up all but 2.2% or so of the library.
EBV gp42 inh – Epstein-Barr virus gp42 inhibitors, primary screen, biochemical, uHTS, fluorescence polarization; inhibition, % (tested at 21.74 µM); Fluorescence polarization binding assay, mP read-out; Glycoprotein 42 (Epstein-Barr virus (strain AG876)), Q1HVG2; AID 1085, 2008; 0.42% of 220,000 active; in the data active = inhibition above about 50%
Target sequence (Q1HVG2 whole entry, looked up): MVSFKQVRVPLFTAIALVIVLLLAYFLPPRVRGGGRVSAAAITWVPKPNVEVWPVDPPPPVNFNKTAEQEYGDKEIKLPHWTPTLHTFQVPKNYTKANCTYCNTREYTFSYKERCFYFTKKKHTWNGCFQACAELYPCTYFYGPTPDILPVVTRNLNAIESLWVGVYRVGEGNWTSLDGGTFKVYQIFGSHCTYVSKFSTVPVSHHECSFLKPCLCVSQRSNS
MEX-5 binding – MEX-5 zinc finger RNA-binding disruptors – biochemical, C. elegans, fluorescence polarization, MLPCN library, primary screen. MEX-5/FITC-TCR2 RNA binding; hits give low values. 0.38% of 300,000 active. activity score (negative = inhibition of binding), % at 10 µM. Zinc finger protein mex-5 (Caenorhabditis elegans), Q9XUB2;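 active = inhibition past about -25% in most replicates, and total fluorescence under double the plate's negative control median, limit read from the data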;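 note: 0% = DMSO and -100% = 5 µM competing unlabeled TCR2 RNA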
Bcl-xL primary – inhibitors of human Bcl-xL, primary screen, biochemical, fluorescence polarization, HTS; Bcl-2-like protein 1 (Homo sapiens), Q07817; GST-Bcl-xL / FITC-Bim BH3 peptide fluorescence polarization; inhibition, % at 10.9 µM; 0.7% of 320,000 active;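 active = inhibition above the mean of all tested compounds plus 3 SD, cutoff set per campaign, cut at about 30% in these data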;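 note: 0% = DMSO wells and 100% = unlabeled Bim-BH3 peptide competitor; inhibitors lower millipolarization by displacing the labeled peptide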
Target sequence (Q07817 whole entry, looked up): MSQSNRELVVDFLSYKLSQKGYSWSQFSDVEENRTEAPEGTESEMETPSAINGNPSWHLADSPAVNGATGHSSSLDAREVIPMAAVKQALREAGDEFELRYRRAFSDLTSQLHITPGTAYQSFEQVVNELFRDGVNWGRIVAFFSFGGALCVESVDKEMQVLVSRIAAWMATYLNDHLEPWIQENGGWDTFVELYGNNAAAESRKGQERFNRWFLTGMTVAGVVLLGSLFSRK
GLD-1 RNA inh – GLD-1/TGE RNA complex disruptors, primary screen, biochemical, fluorescence polarization; Female germline-specific tumor suppressor gld-1 (Caenorhabditis elegans), Q17339; purified GLD-1 + fluorescein TGE RNA; inhibition, % at 5.96 µM; 0.44% of 320,000 active; AID 2280, 2010;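 active = percent inhibition above a per-plate cutoff, the plate mean of test compounds plus 3 SD, cut at about 30% in these data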;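 note: 0% = DMSO wells with GLD-1 and probe and 100% = wells lacking GLD-1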
IMP-1 inh – IMP-1 metallo-beta-lactamase inhibitors, primary screen, biochemical, epi-absorbance readout, Pseudomonas aeruginosa enzyme; metallo-beta-lactamase IMP-1 (Pseudomonas aeruginosa); purified IMP-1, nitrocefin hydrolysis, epi-absorbance fluorescence; inhibition, % at 5.6 µM; 0.45% of 290,000 active; AID 1556, 2009;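 active = inhibition above the mean plus 3 SD of all compounds in the same screening run, cut at about 4.5% in these data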;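 note: 0% = IMP-1 with DMSO and 100% = DMSO wells lacking enzyme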
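System: purified IMP-1; amount: IMP-1 0.2 nM before substrate addition; compound: single dose, 5.6 µM; times: 25 °C, 15 min preincubation, 25 min reaction; signal: Epi-absorbance via hydrolysed-nitrocefin quenching of white-plate fluorescence, 480/530 nm, EDTA stop; benchmarks: DMSO with and without IMP-1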
VIM-2 inh – VIM-2 metallo-beta-lactamase inhibitors, primary screen, biochemical, epi-absorbance readout, Pseudomonas aeruginosa enzyme; inhibition, % at 5.6 µM; 0.89% of 290,000 active; purified VIM-2, nitrocefin hydrolysis, epi-absorbance fluorescence;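 active = inhibition above the mean of all tested compounds plus 3 SD, cutoff set per screening run, cut at about 7.5% in these data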;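 note: red hydrolysis product quenches plate fluorescence so inhibitors raise well fluorescence; 0% = enzyme with DMSO and 100% = DMSO without enzyme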
GLD1 RNA confirm – GLD-1/TGE RNA binding inhibitors, retest, confirmation, biochemical, fluorescence polarization, triplicate. GLD-1/FL-TGE RNA fluorescence polarization. inhibition, % at 5.96 µM. shares compounds with GLD-1 RNA inh. 10% of 550 active. AID 2459, 2010;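 active = average inhibition across triplicates above the hit cutoff set in the primary screen, cut at about 32% in these data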;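 note: 0% = GLD-1 with RNA probe and DMSO and 100% = wells lacking GLD-1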
Numbers without * were called inactive; . = no result shown.

SMILES	EBV gp42 inh	MEX-5 binding	Bcl-xL primary	GLD-1 RNA inh	IMP-1 inh	VIM-2 inh	GLD1 RNA confirm
COc1ccccc1CNCC(=O)Nc1ccc(N(C)C)cc1	.	-5	71*	50*	0	0	-2
Cc1nnc(N2C(=O)C(O)=C(C(=O)c3ccco3)C2c2cccc([N+](=O)[O-])c2)s1 (stereo not drawn)	.	1	3	-4	-3	0	.
N#Cc1c(NCCCO)nc(NCc2ccccc2)c2c1CCN(Cc1ccccc1)C2	-11	0	31*	33*	-3	-4	14
Cc1ccc(C(=O)NCCCNC(=O)COc2ccc(Cl)cc2)cn1	.	-1	4	0	-2	-2	.
Cc1ccc(C(=O)COC(=O)c2c(C)cc(=O)oc2C)cc1[N+](=O)[O-]	8	0	5	5	1	-3	.
O=C(CCC1N=C2c3ccccc3N=C(SCc3ccccc3Cl)N2C1=O)NCc1ccco1 (stereo not drawn)	-7	2	3	2	-3	-2	.
O=C1C(Cl)=C(N2CCCCC2)C(=O)C(Cl)=C1c1cnc(N2CCCCC2)s1	-21	-4	.	.	4	1	.
CC(C)CCN(C)C1CCN(C(=O)Nc2c(F)cccc2F)CC1	-6	3	37*	35*	-3	-6	-4
O=C(COc1ccc(Cl)cc1)NCc1nnc2c3ccccc3c(-c3ccccc3)nn12	4	-2	3	3	-1	0	.
COCCCNC(=O)c1cc2c(-c3cccc(OC)c3)nn(C)c2s1	.	2	0	1	-1	3	.
Cc1ccc(S(=O)(=O)c2cc3ccc(O)cc3oc2=O)cc1C	.	1	28	32*	-3	0	4
Oc1ccccc1CNCCCN1CCOCC1	.	1	-4	2	1	0	.
CC1=CC(=O)c2c(O)ccc(O)c2C1=O	116*	.	88*	75*	5.3*	3	33*
CCCCC(=O)Nc1ccc(NCc2ccc(C)s2)cc1	.	-2	1	38*	-5	-5	4
O=C(O)c1ccc2c(c1)C(=O)/C(=C/c1ccccc1)C2=O	15	-25	77*	46*	0	-2	12
CCCCC1=CC2=CC(=O)C(C)(OC(=O)CC)C(=O)C2=CN1CC(C)C (stereo not drawn)	9	-10	34*	31*	.	.	22
O=[N+]([O-])c1ccc(COP(=O)(O)OCc2ccc([N+](=O)[O-])cc2)cc1	.	2	-9	-4	.	.	.
O=C(CSC1=Nc2ccccc2C2=NC(CC(=O)NC3CCCCC3)C(=O)N12)NCc1ccco1 (stereo not drawn)	-14	-13	61*	35*	3	2	29
CN(C)C(CNC(=S)Nc1cccc(Cl)c1)c1cccnc1 (stereo not drawn)	-7	1	4	7	-3	-1	.
CCOC(=O)c1[nH]cnc1N=Nc1c(O)ccc2ccccc12	56*	-4	103*	60*	-1	-4	32*
CCOc1ccc(/C=C2\SC(=S)N(C(C(=O)O)c3ccccc3)C2=O)cc1OC (stereo not drawn)	-34	9	-4	-17	-2	-1	.
CCOC(=O)c1cc(-c2ccccc2C)n(CC2CC(c3cccc([N+](=O)[O-])c3)=NO2)n1 (stereo not drawn)	.	.	2	4	.	.	.
COCCCNc1nc(N)c([N+](=O)[O-])c(N2CCCCCC2)n1	.	3	5	-1	-4	-1	.
CCCCNc1c(-c2ccc(SC(C)CC)cc2)nc2cnccn12 (stereo not drawn)	.	.	.	43*	.	.	3
O=C(CSc1nnc(-c2ccccc2F)o1)Nc1ccc(N2CCOCC2)cc1	.	.	-2	-2	.	.	.
